inhibition, Ki and Ratio Ki data for 2 molecules are collected here from ChEMBL document CHEMBL2429849, “Substrate-based fragment identification for the development of selective, nonpeptidic inhibitors of striatal-enriched protein tyrosine phosphatase” (J Med Chem, 2013).

In assay [1] the target is T1, Tyrosine-protein phosphatase non-receptor type 5 (Rattus norvegicus) (UniProt P35234).
T1 sequence (whole entry): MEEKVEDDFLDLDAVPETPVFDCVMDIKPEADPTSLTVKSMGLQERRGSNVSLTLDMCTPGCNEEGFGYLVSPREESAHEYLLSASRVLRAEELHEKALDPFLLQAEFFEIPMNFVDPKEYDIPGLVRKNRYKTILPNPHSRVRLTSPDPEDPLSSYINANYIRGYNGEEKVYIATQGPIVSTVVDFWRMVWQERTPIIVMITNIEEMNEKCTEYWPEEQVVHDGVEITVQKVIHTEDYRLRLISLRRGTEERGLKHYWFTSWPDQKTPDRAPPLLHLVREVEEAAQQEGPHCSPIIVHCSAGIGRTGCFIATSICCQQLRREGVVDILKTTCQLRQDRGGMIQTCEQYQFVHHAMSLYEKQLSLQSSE
The assay is described as follows: Inhibition of STEP in Sprague-Dawley rat embryo primary cortical neurons assessed as phosphorylation of GluN2B at 0.1 to 10 uM after 1 hr by Western blot analysis. The conditions noted are these: Cerebral cortex neuron. The procedure, abridged: (§1)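 E18 rat cortical neurons were trypsin-dissociated and plated on poly-D-lysine in Neurobasal with 2% B27, then grown 18–21 days at 37 °C. Compound was added at final 0, 0.1, 1 or 10 μM (0.1% DMSO) for 1 h at 37 °C. Cells were lysed in RIPA with protease/phosphatase inhibitors and protein measured by BCA. Phospho and total proteins were blotted by SDS-PAGE, with antibodies overnight at 4 °C and chemiluminescent detection.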
On the technique in general: A western blot detects proteins with antibodies after separation by electrophoresis.

The target of assay [2] is T1, Tyrosine-protein phosphatase non-receptor type 5 (Rattus norvegicus). In words: Inhibition of STEP in Sprague-Dawley rat embryo primary cortical neurons assessed as phosphorylation of ERK1/2 at 0.1 to 10 uM after 1 hr by Western blot analysis. To be noted: Cerebral cortex neuron. The method in brief:
as §1

In assay [3] the target is Receptor-type tyrosine-protein phosphatase F (Homo sapiens, UniProt P10586). The assay is described as follows: Inhibition of human LAR using pNPP as substrate after 5 mins by spectrophotometric plate reader analysis. The procedure, abridged: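 Enzyme preincubated 5 min at 27 °C with serially diluted inhibitor (from DMSO) in imidazole/NaCl buffer pH 7.0 with 0.01% Triton X-100 and 5 mM DTT. Started with pNPP (500 μM in assay) and read at 405 nm for 20 min. The pNPP KM was measured for each enzyme. Ki from nonlinear regression of substrate–velocity curves at several inhibitor levels; at least duplicate.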
Chain of Receptor-type tyrosine-protein phosphatase F (P10586 whole entry): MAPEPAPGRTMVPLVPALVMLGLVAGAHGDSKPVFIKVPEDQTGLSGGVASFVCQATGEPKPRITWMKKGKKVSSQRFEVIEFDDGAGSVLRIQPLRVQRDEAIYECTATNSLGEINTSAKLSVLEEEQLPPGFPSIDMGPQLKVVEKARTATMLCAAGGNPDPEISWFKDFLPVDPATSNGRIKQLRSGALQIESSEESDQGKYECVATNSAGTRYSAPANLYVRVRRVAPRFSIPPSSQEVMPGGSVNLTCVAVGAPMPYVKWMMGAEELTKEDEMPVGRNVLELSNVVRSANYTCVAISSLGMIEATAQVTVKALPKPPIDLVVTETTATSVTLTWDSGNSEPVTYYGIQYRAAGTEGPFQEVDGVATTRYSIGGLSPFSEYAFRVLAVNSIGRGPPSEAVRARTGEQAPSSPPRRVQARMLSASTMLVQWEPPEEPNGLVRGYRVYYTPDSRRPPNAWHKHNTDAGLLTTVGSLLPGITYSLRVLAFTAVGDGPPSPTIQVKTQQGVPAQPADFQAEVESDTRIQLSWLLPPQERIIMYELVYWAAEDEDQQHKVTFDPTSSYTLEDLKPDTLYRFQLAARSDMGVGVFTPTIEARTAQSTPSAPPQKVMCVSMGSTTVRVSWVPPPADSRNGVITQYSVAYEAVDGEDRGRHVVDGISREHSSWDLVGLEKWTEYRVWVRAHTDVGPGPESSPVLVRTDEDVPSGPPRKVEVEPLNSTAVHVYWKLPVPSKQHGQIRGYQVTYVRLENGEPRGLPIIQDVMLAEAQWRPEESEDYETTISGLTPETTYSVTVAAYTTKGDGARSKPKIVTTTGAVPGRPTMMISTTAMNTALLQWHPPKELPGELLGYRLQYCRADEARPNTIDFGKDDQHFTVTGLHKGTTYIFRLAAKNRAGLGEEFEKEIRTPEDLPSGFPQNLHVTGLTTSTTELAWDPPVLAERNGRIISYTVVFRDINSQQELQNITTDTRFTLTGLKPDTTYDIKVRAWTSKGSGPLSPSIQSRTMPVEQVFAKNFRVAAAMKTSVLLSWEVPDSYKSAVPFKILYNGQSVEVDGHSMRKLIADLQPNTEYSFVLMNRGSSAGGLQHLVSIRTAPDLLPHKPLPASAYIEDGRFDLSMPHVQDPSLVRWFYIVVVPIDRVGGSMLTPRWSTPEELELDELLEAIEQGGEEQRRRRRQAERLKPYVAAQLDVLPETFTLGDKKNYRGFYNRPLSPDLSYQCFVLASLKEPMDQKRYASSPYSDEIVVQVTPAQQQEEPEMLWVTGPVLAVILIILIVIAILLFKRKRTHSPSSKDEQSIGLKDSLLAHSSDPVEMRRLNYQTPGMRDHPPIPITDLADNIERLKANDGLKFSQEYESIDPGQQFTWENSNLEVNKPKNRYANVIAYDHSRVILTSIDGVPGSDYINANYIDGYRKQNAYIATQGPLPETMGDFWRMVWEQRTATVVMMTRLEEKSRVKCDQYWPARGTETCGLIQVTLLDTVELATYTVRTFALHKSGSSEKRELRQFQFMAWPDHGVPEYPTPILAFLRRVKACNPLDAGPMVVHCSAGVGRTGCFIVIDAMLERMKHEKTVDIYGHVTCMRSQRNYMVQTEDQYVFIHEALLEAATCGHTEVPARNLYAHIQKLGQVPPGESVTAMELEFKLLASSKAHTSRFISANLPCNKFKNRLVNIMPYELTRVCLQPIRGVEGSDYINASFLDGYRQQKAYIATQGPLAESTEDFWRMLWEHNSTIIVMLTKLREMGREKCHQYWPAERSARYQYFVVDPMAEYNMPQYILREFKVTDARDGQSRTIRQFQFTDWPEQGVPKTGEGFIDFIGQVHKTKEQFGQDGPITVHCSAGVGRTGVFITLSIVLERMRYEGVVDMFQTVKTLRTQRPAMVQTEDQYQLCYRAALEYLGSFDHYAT

Assay [4] concerns the target T2, Tyrosine-protein phosphatase non-receptor type 2 (Homo sapiens, UniProt P17706).
T2 sequence (P17706 whole entry): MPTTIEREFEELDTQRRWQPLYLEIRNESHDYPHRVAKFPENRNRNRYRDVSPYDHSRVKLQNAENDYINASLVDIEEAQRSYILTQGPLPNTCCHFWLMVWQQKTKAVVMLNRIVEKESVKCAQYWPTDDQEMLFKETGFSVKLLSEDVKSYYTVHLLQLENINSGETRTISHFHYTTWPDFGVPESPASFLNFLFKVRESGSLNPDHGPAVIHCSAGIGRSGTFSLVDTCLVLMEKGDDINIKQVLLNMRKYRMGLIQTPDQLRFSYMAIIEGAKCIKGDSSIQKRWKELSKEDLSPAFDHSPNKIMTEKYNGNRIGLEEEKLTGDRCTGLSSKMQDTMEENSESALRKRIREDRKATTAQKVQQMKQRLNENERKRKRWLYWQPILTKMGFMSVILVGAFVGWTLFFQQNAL
The assay is described as follows: Inhibition of human TC-PTP using pNPP as substrate after 5 mins by spectrophotometric plate reader analysis. The procedure, abridged:
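Selectivity assay using the STEP Ki protocol. Enzyme was preincubated 5 min at 27 °C with two- or three-fold inhibitor serial dilutions in DMSO, in imidazole/NaCl buffer at pH 7.0 with 0.01% Triton X-100 and 5 mM DTT. Reaction started with pNPP (500 μM in assay), read continuously at 405 nm for 20 min. Ki came from nonlinear regression of substrate-velocity curves, using this enzyme's pNPP KM; at least duplicate.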

The species named for the next assay is Homo sapiens. The assay is described as follows: Selectivity ratio of Ki for human TC-PTP to Ki for human STEP. The method in brief:
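STEP, CD45, LAR and TC-PTP used pNPP (500 μM) in imidazole/NaCl pH 7.0 with Triton X-100, read at 405 nm for 20 min. MKP5 used DiFMUP in Tris-HCl pH 8.0. The enzyme's own pNPP KM was used in analysis; ratio of the Ki values.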

Calls of active or inactive are those of the source. The calls are words filed in the database; no cut-off is given here.

What is called Ki is the equilibrium dissociation constant of an inhibitor or competing ligand from its target. Low readings indicate a stronger hold on the target, high ones a looser hold on the target. As to `O=P(O)(O)[C@H](O)c1ccc(-c2cccc([C@@H](O)c3ccc(Cl)c(Cl)c3)c2)cc1`, the inhibition result in assay [1] and in assay [2] was “Active” throughout. Besides, the Ki in assay [3] came to 360 µM; in assay [4], 164 µM. The Ratio Ki in the assay listed under Homo sapiens stood at 18.
In the case of `O=P(O)(O)[C@H](O)c1ccc(-c2cccc([C@H](O)c3ccc(Cl)c(Cl)c3)c2)cc1`, the inhibition entry in assay [1] and in assay [2] was “Active” each time. The inhibition constant Ki in assay [3] came out at 390 µM; in assay [4], 170 µM. For the same molecule, the Ratio Ki in the assay listed under Homo sapiens is 22.
